D1 allo mod = D1 dopamine receptor (human) allosteric modulation; B-score at 10 µM; P21728; AID 641; HEK293 D1, CRE-luciferase, dopamine EC30 potentiation; actives deviate in either direction; 58,000 compounds, 5.9% hits;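 active = luminescence count or its row- and column-corrected plate score outside the 99.7% band of the plate's sample wells, on either side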
M1 agonist = activates the M1 muscarinic receptor; CHO-M1 cells, Fluo-4 calcium fluorescence, agonist mode; active compounds read high; B-score at 10 µM; 64,000 compounds, 3% hits;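 active = fluorescence rise, raw or as B-score row- and column-corrected plate score, outside the 99.7% band of its plate's samples, either direction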
RORA act = RORA (human) activation. AID 560. 65,000 compounds, 1.5% hits. CHO-K1 Gal4-RORA LBD luciferase reporter, luminescence; percent increase over mock-subtracted basal signal. activation, % at 10 µM;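 active = activation above the mean of all tested compounds plus 3 SD, cut at about 49% in these data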;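 also: 0% = DMSO-treated RORA cells and 100% = added signal equal to DMSO minus mock-transfected cells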
SF1 activator = activates the human nuclear receptor SF-1; 65,000 compounds, 1.9% hits; activation, % at 10 µM; Q13285; CHO-K1 Gal4-SF-1 LBD luciferase reporter; % increase over DMSO SF-1-specific signal;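 active = activation above the mean activation of all tested compounds plus 3 SD, cut at about 50% in these data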
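Material: Transient Gal4-SF-1 LBD reporter, CHO-K1 | Input: 4,000 cells/well | Dosing: One dose, 10 µM compound, 1% DMSO | Incubation: 20 h compound treatment, 37 °C | Detection: SteadyLite luciferase luminescence | Evaluation: Percent activation relative to DMSO median and mock-transfected background | Benchmarks: DMSO-treated SF-1-transfected cells as negative, DMSO-treated mock-transfected cells lacking SF-1 as background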
mHtt clearance = mutant huntingtin protein clearance | HeLa Exon1htt(103Q)mCFP, aggregate imaging; zero = plate's median compound well | inhibition, % at 1.5 µM | 47,000 compounds, 0.42% hits | AID 853;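 active = inhibition of aggregate fluorescence above about 70%, also judged a hit by eye on the cell image, limit read from the data, passing the limit was not always enough; inconclusive = no rule stated for this call; inactive = not judged a hit on image review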;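 also: cells exposed to compound for three days before fixation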
M1 antagonist = antagonists of rat M1 muscarinic receptor | CHO-M1 cells, Fluo-4 calcium, ACh EC80 antagonist mode; active compounds read low | 64,000 compounds, 3.4% hits | P08482 | AID 628 | B-score at 10 µM;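 active = calcium fluorescence response, raw or row-and-column corrected B-score, differing from the plate sample mean either way at a set confidence level, mostly lower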
M1 ag confirm = rat M1 muscarinic agonism, confirmation; shares compounds with M1 agonist; CHO-M1 cells, Fluo-4 calcium fluorescence, agonist mode; actives lie on both sides; fluorescence change (max-min) at 10 µM; 1,700 compounds, 19% hits;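 active = fluorescence change differs from the solvent-only DMSO control mean at a set confidence level in both duplicate runs; inconclusive = differs from solvent-only control mean in just one of two runs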;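 also: an EC20 dose of acetylcholine follows compound addition during the same imaging run; raw fluorescence intensity difference in instrument units with no normalization to controls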
M4 ag counter = rat M4 muscarinic agonism, M1 counter-screen; shares compounds with M1 agonist; CHO M4/Gqi5 cells, Fluo-4 calcium fluorescence, agonist mode; actives lie on both sides; fluorescence change (max-min) at 10 µM; 1,700 compounds, 9% hits;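 active = fluorescence change differing from the plate's solvent-only control wells at 99.7% confidence in both duplicates, whether higher or lower; inconclusive = differs from solvent controls in only one of two duplicates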
Target sequence (P08485 whole entry, looked up): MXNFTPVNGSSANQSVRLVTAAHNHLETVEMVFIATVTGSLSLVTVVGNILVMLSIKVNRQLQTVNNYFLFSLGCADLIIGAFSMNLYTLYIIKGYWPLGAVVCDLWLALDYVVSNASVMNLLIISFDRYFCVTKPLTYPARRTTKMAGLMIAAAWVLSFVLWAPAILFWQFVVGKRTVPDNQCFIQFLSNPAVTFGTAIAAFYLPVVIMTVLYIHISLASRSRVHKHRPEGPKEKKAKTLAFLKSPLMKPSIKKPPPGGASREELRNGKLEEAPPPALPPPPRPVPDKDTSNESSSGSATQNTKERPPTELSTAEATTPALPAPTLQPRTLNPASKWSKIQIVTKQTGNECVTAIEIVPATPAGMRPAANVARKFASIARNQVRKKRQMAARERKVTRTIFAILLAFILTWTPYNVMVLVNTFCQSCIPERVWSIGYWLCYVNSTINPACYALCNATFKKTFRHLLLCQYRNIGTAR
The depositor's hits bear a star; i = inactive; ? = inconclusive; nt = not tested or not shown. Compounds with a hit are over-represented: about 11% of the library has one in this group of screens.

SMILES	D1 allo mod	M1 agonist	RORA act	SF1 activator	mHtt clearance	M1 antagonist	M1 ag confirm	M4 ag counter
N#CCC(=O)NCCCOC(=O)Nc1ccc(Cl)c(Cl)c1	-0.491	-0.981	7.5	-1.7	nt	-0.487	nt	nt
CCN(CC)CCCN(Cc1cc2ccc(C)c(C)c2[nH]c1=O)C(=O)NC1CCCCC1	nt	nt	nt	nt	-53.9	nt	nt	nt
CCCCCC(C(=O)O)C(C)CC(=O)NC1CCCCC1 (configuration not stated)	-0.357	0.45	-7.0	-2.1	nt	-0.296	nt	nt
CNc1ccccc1-n1ccc(-c2ccccc2)n1	0.494	3.61*	15.9	18.3	nt	0.342	-7.45	-21.9
CCC1(CC)C(=O)NC(=O)NC1=NCCc1c[nH]c2ccccc12	-2.15	0.352	-18.9	-12.2	nt	0.442	nt	nt
COc1ccc(C2=NOC(C(=O)N3CCCCCC3)C2)cc1OC (configuration not stated)	0.418	-1.38	-15.3	-2.1	nt	0.00385	nt	nt
OCC12COC(c3ccccc3)N1C(c1ccccc1)OC2 (configuration not stated)	-0.493	8.27*	-10.5	-2.5	-29.3	0.795	-15.9	?
CCc1nc(C)cn1S(=O)(=O)c1cc(C)c(OC)cc1C	-1.48	-3.74*	-10.1	-7.2	nt	0.0132	?	?
Cn1cnnc1SCCn1c(N2CCCCC2)nc2c1c(=O)[nH]c(=O)n2C	-0.0389	-0.0367	2.1	1.9	nt	0.087	nt	nt
CCCSc1nc(NCc2ccco2)c2c3c(sc2n1)COC(C)(C)C3	nt	nt	nt	nt	-36.6	nt	nt	nt
O=C(c1ccco1)N1CCN(c2nc3ccccc3n3nnnc23)CC1	1.07	7.4*	44.9	8.1	nt	-1.43	22.1	14.4
CSc1ccc(CN2CCC(O)CC2)cc1	0.00139	0.0573	nt	nt	-46.6	0.384	nt	nt
CCOC(=O)c1c(-c2ccccc2)nnn1-c1nc(OCC)nc(N2CCCCC2)n1	-0.764	6.55*	35.0	10.3	nt	-1.94	-29.2*	?
O=C(c1cnc(N2CCN(c3ncccn3)CC2)c2ccccc12)N1CCN(c2ccccn2)CC1	-1.45	12.3*	-10.0	7.5	47.3	-1.29	-10.3	-12.1
Cc1ccc(C(=O)NCCCN2CCOCC2)o1	nt	nt	nt	nt	44.1	nt	nt	nt
N#CC1(c2nc3ccccc3[nH]2)CC1c1ccc2c(c1)OCO2 (configuration not stated)	-0.927	2.88*	18.7	8.6	36.7	0.291	-33.6*	-81.9
Cc1ccc(-c2nnc(SCC(C)C)n2C)cc1	nt	nt	nt	nt	27.1	nt	nt	nt
CCCN(CCC)c1nc(C)cc(C(C#N)c2nc3ccccc3o2)n1 (configuration not stated)	0.159	6.44*	-6.4	-10.6	nt	0.189	4.7	-23.9
COc1ccc(C2=NOC(C(=O)NCc3ccccn3)C2)cc1OC (configuration not stated)	nt	nt	nt	nt	-15.4	nt	nt	nt
N#Cc1c(SCC(=O)Nc2nccs2)nc2c(c1-c1ccco1)CCCC2	0.513	-0.0783	20.9	8.0	nt	-0.32	nt	nt
C1=C(CCNc2ncnc3nc[nH]c23)CCCC1	-4.99	2.72*	25.0	18.1	nt	-0.603	?	-24.6
C1=CC2CC1CC2CN1CCN(c2ccccc2)CC1 (configuration not stated)	-4.58*	6.44*	0.4	-17.6	nt	-1.45	?	-41.5
CCC(=O)Nc1cc(-c2nn(C)c(=O)c3ccccc23)ccc1OC	3.31	0.143	0.3	-8.4	6.7	-0.288	nt	nt
COc1ccccc1C(=O)Nc1cccc(-c2cn3ccsc3n2)c1	-1.42	4.69*	2.1	8.3	nt	0.251	?	-40.3
COc1ccc(CNC(=O)CSc2nnnn2-c2ccc(O)cc2)cc1	-0.327	-0.0241	2.4	-9.8	?	-0.126	nt	nt
SMILES	D1 allo mod	M1 agonist	RORA act	SF1 activator	mHtt clearance	M1 antagonist	M1 ag confirm	M4 ag counter
CCN=C1SC(C(=O)NCCc2ccccc2)CC(=O)N1CC (configuration not stated)	1.16	4.75*	13.9	-15.6	nt	-1.15	?	-25.9
Cc1ccc(Cn2cccc(NC(=O)NC3CCCCC3)c2=O)cc1	nt	nt	nt	nt	10.7	nt	nt	nt
Cc1nnc(SC(C)C(=O)Nc2ccc(S(=O)(=O)N3CCCCCC3)cc2)s1 (configuration not stated)	0.212	-2.46*	-3.6	4.2	-21.7	0.0534	?	?
COc1ccc(-c2[nH]ncc2Oc2ccccc2OC)c(O)c1	-0.394	nt	-7.3	1.8	-75.7	nt	nt	nt
COC(=O)C1=C(N)Oc2cc(N(C)C)ccc2C1c1ccccc1OC (configuration not stated)	0.537	10*	49.2*	11.2	nt	-0.703	17.7	-19.5
CCOc1ccc(S(=O)(=O)N2CCN(c3ccccc3OC)CC2)c2cccnc12	nt	5.19*	1.8	4.0	-3.4	-0.522	-16.3	-48.6
O=C(NCCCN1CCCC1=O)NC12CC3CC(CC(C3)C1)C2	0.883	5.68*	-10.8	6.4	-42.3	0.128	3.01	-4.42
O=C(CSc1n[nH]c(-c2ccccc2O)n1)N1CCCc2ccccc21	-1.03	11.1*	-2.5	14.8	nt	1.25	?	-47.6
CCOC(=O)c1c(C)oc2c1c(C=NCC1CCCO1)c(O)c1ccccc12 (configuration not stated)	0.119	2.9*	14.6	-9.4	-1.9	0.299	-16	6.4
O=S(=O)(c1cccs1)N1CN(CC2CCCO2)c2nc3ccccc3nc21 (configuration not stated)	nt	0.0533	14.0	19.4	nt	-0.102	nt	nt
CCOC(=O)Cn1c(=O)n(Cc2ccco2)c(=O)c2ccc(C(=O)NC3CCCC3)cc21	nt	nt	nt	nt	-9.9	nt	nt	nt
COc1ccc(-n2c(=O)c3ccccc3n(CC(=O)Nc3cc(C)on3)c2=O)cc1OC	nt	nt	-14.9	1.3	-17.7	nt	nt	nt
Cc1cc(NC(=O)CCN2C(=O)C3C4C=CC(C4)C3C2=O)c2ccccc2n1 (configuration not stated)	-0.246	3.33*	3.8	-5.7	nt	-0.276	-7.23	-21.8
CCOc1ccc(C)cc1S(=O)(=O)n1ccc(C)n1	nt	1.4	-8.7	-0.9	-1.8	0.285	nt	nt
COc1ccc(CCNc2oc(COc3ccccc3F)nc2C#N)cc1OC	-3.17	3*	6.3	9.6	3.4	-2.08*	-28	-85.2*
c1ccc(C2=Nn3c(nnc3-c3ccccn3)SC2)cc1	nt	-0.39	-3.3	12.4	-13.6	-0.495	nt	nt

Bioassay records: PubChem BioAssay, several laboratories
